Test results published in ChEMBL document CHEMBL1157079, “Labdane diterpenes from the aerial parts of Curcuma comosa enhance fetal hemoglobin production in an erythroid cell line” (J Nat Prod, 2010).
The source made the active and inactive calls. The rule behind the calls is not given here.

Key:
K562 [1] = experiment: Induction of fetal heamoglobin level in human K562 cells assessed as increase in enhanced-GFP expression under the control of gamma-globin promoter at 5 to 100 uM after 5 days by flow cytometry; format: functional, cell-based
Procedure, shortened: (§1)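 Stable reporter line K562::∆Gγ-Aγ EGFP, carrying the EGFP gene under a γ-globin promoter within the intact human β-globin locus. Compounds tested at 5-100 µM. Read-out is EGFP expression as fold change relative to untreated, with % cell viability measured alongside. Hemin 50 µM and cisplatin 10 µM serve as reference inducers, with a DMSO vehicle control. Values are mean ± SD of three independent experiments.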

[2] = Cytotoxicity against human K562 cells assessed as cell viability at 5 uM; format: cell-based; conditions: read-out: Activity; procedure, shortened: as §1
K562 [3] = experiment: Induction of fetal heamoglobin level in human K562 cells assessed as increase in enhanced GFP expression under the control of gamma-globin promoter at 5 uM after 5 days by flow cytometry; format: functional; procedure, shortened: as §1
K562 [4] = experiment: Induction of fetal heamoglobin level in human K562 cells assessed as increase in enhanced-GFP expression under the control of gamma-globin promoter at 30 uM after 5 days by flow cytometry; format: functional; procedure, shortened: as §1
[5] = Cytotoxicity against human K562 cells assessed as cell viability at 30 uM; format: cell-based; conditions: read-out: Activity; procedure, shortened: as §1
[6] = Cytotoxicity against human K562 cells assessed as cell viability at 20 uM; format: cell-based; conditions: read-out: Activity; procedure, shortened: as §1
K562 [7] = experiment: Induction of fetal heamoglobin level in human K562 cells assessed as increase in enhanced-GFP expression under the control of gamma-globin promoter at 20 uM after 5 days by flow cytometry; format: functional; procedure, shortened: as §1
K562 [8] = experiment: Induction of fetal heamoglobin level in human K562 cells assessed as increase in enhanced GFP expression under the control of gamma-globin promoter after 5 days by flow cytometry; format: functional, cell-based; procedure, shortened: as §1

## C=C1CC[C@H]2C(C)(C)CCC[C@]2(C)[C@H]1/C=C/c1ccoc1 [CORONARIN E]
K562 [1]
  Activity: inactive
[2]
  viability at 5 µM: 87.2%
K562 [3]
  fold change (FC): 0.7

## C=C1CC[C@H]2C(C)(C)C(=O)CC[C@]2(C)[C@H]1/C=C/C1=CCOC1=O [CURCUCOMOSIN A]
K562 [1]
  Activity: inactive
[2]
  viability at 5 µM: 85.8%
K562 [3]
  fold change (FC): 1

## C=C1CC[C@H]2C(C)(C)[C@@H](O)CC[C@]2(C)[C@H]1/C=C/C1=CCOC1=O [CURCUCOMOSIN B]
K562 [1]
  Activity: inactive
[2]
  viability at 5 µM: 87.7%
K562 [3]
  fold change (FC): 1

## C=C1CC[C@H]2C(C)(C)CCC[C@]2(C)[C@H]1C[C@@H](O)C1=CCOC1=O [CURCUCOMOSIN C]
K562 [4]
  fold change (FC): 1.2
[5]
  viability at 30 µM: 75.8%

## C=C1CC[C@H]2C(C)(C)CCC[C@]2(C)[C@H]1C/C=C1/C(=O)OC[C@@H]1O [ISOCORONARIN D]
[6]
  viability at 20 µM: 80.7%
K562 [7]
  fold change (FC): 1.6
K562 [8]
  Activity: Dose-dependent effect

## C=C1CC[C@H]2C(C)(C)CCC[C@]2(C)[C@H]1/C=C/C1=CCOC1=O [VILLOSIN]
K562 [1]
  Activity: inactive
[2]
  viability at 5 µM: 88.9%
K562 [3]
  fold change (FC): 1

## C=C1CC[C@H]2C(C)(C)CCC[C@]2(C)[C@H]1/C=C/C1=C(O)COC1=O [ZERUMIN]
K562 [1]
  Activity: inactive
[2]
  viability at 5 µM: 87.5%
K562 [3]
  fold change (FC): 1
